Laboratory results: PubChem BioAssay
Activity calls are given as the source filed them.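 The calls were made as follows, unless noted: active = viability at or under a set limit in both replicates, limit being median viability minus 3 SD (cut at about 48% in these data, passing the limit was not always enough); inconclusive = at or under the limit in just one replicate; inactive = at or above the limit in both replicates.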

Key:
[1] = reducers of endogenous Her2 protein level, primary screen, SKBR3 breast tumor cells, AlphaScreen, ATP viability (AID 461;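 active = Her2 level under about 52% in both replicate screens, with viability over 70% of control, limit read from the data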;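 as to Her2 level: lower value means less Her2 protein in the cells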;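 as to viability: percent of carrier control wells set as 100% viability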); conditions: 18-24 h, measured here: SKBR3 viability, ATP luminescence, at 10 µM
[2] = target: Receptor tyrosine-protein kinase erbB-2 (Homo sapiens) (UniProt P04626); experiment: as above; conditions: 18-24 h, at 10 µM, stronger effect = lower value
[3] = SK-BR-3 cell growth inhibitors, pilot screen, 24 h, human (AID 572;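 active = viability at or below 10% of carrier control in both of two separate runs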;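 also: compound exposure lasted between 18 and 24 h rather than exactly 24 h; 100% = carrier-treated control wells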); conditions: SK-BR-3 viability, CellTiter-Glo luminescence, at 10 µM, stronger effect = lower value
[4] = HUVEC growth inhibition – cell-based, human, primary screen (AID 575;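 active = viability at or below 30% in both replicate assays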;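 also: 100% = median of untreated cell wells with 0.1% DMSO on each plate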); conditions: HUVEC proliferation, CellTiter-Glo luminescence, 72 h; at 10 µM; stronger effect = lower value
In short: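 Material: primary human umbilical vein endothelial cells / Schedule: 72 h exposure, 37 °C, 5% CO2, 30 min RT equilibration / Signal: ATP-based CellTiter-Glo luminescent read / Read-out basis: percent of median DMSO-control luminescence / Control set: 32 DMSO-only cell-control wells (high), 32 MePR drug-control wells (low) per plate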

[5] = growth inhibitors of H69AR lung tumor, primary screen, human, duplicate replicates (AID 580); conditions: H69AR lung tumor cells viability, ATP luminescence, 72 h; at 10 µM; stronger effect = lower value;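 also: 100% = mean luminescence of untreated wells and 0% = no signal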
[6] = reversal of MRP1-mediated doxorubicin resistance, pilot screen, H69AR cells, doxorubicin co-treatment (AID 601;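 active = viability loss from added drug above about 55%, and viability with drug at most 40%, in both replicates, limit read from the data, passing the limit was not always enough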); conditions: CellTiter-Glo, 72 h, at 10 µM; for differential viability (reversal): stronger effect = higher value
[7] = 384-well plate pilot, post-Golgi transport modulator project, inhibition of yeast transport mutant growth (AID 636; in the data active = inhibition above about 31%); conditions: absorbance 615 nm, about 18 h, stronger effect = higher value
[8] = growth suppression of yeast trafficking mutant, preliminary HTS, modulators of trafficking downstream of Golgi apparatus project, 1536-format plate, OD 615 nm (AID 637; in the data active = inhibition above about 30%); conditions: yeast transport mutant growth, absorbance 615 nm, 18 h; stronger effect = higher value
[9] = H69AR cells + 2 uM doxorubicin, measured here: viability with 2 uM doxorubicin, stronger effect = lower value
[10] = H69AR cells, compound alone cytotoxicity

Receptor tyrosine-protein kinase erbB-2 (Homo sapiens), sequence (P04626 whole entry, looked up): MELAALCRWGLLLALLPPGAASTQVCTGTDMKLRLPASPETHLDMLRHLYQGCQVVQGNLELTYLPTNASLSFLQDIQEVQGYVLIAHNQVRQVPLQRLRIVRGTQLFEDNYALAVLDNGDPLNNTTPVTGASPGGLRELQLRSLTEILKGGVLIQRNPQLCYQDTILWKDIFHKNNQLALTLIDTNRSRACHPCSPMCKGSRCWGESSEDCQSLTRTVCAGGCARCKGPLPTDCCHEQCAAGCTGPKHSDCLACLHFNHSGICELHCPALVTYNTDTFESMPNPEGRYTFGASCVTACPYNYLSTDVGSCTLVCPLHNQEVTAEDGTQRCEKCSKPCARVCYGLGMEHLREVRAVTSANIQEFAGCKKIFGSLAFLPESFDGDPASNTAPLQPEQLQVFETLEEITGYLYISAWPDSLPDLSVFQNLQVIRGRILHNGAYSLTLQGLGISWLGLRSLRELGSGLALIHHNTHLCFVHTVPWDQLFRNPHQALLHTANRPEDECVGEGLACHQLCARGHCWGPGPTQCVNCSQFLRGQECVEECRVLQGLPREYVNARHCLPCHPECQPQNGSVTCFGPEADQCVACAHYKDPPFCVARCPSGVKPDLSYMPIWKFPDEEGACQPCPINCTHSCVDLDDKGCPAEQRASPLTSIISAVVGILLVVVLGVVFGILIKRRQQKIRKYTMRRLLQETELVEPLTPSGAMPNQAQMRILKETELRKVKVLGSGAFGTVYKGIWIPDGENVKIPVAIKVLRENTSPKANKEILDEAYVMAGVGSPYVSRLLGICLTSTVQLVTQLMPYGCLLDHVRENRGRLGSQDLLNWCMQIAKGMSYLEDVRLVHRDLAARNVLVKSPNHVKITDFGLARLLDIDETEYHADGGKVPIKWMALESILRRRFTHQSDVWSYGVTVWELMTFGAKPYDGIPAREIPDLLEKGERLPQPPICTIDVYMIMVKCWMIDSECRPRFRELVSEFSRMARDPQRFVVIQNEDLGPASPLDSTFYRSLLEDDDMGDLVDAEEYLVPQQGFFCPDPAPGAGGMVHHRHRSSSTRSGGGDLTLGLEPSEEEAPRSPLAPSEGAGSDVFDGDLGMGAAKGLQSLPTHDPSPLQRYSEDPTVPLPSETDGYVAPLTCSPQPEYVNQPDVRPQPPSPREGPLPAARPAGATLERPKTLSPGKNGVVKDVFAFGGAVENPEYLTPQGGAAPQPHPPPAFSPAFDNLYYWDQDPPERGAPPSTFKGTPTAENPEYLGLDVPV

Row | SMILES | viability [1] [%] | Her2 level [2] | viability [3] | viability [4] | viability [5] | differential viability (reversal) ([6]; H69AR cells + 2 uM doxorubicin) | viability [6, 9] [%] | viability [6, 10] [%] | inhibition [7] | inhibition [8]
1 | CCn1c(=O)cc(OCC(=O)NCCCN2CC(C)CC(C)C2)c2ccccc21 (stereo not given) | 101 | 81% (inactive) | 101% (inactive) | 81.3% (inactive) | 74.7% (inactive) | -0.8% (inactive) | 75.5 | 74.7 | -7.24% (inactive) | -2.55% (inactive)
2 | CCOC(=O)C1C(=O)N(C(=O)c2ccc(OC)cc2)CC1c1ccccc1 (stereo not given) | 91.5 | 94.5% (inactive) | 91.5% (inactive) | 83.3% (inactive) | 86.6% (inactive) | 1.9% (inactive) | 84.7 | 86.6 | -0.65% (inactive) | -5.41% (inactive)
3 | O=C(Nc1ccccc1N1CCOCC1)c1ccc2ccccc2n1 | 90 | 83.5% (inactive) | 90% (inactive) | 67.4% (inactive) | 79.4% (inactive) | -12.4% (inactive) | 91.9 | 79.4 | -4.74% (inactive) | -2% (inactive)
4 | COc1cc(C(c2sc3nc(C)nn3c2O)N2CC(C)CC(C)C2)cc(OC)c1OC (stereo not given) | 78 | 98.5% (inactive) | 78% (inactive) | 98.8% (inactive) | 103% (inactive) | 0.2% (inactive) | 103 | 103 | 0.9% (inactive) | 0.17% (inactive)
5 | O=C(NCCN1CCOCC1)c1csc2c1CCCC2 | 97.5 | 83% (inactive) | 97.5% (inactive) | 95% (inactive) | 102% (inactive) | 16.4% (inactive) | 86 | 102 | -7.3% (inactive) | -1.83% (inactive)
6 | OC(COc1ccccc1)CN1C2=NCCCN2c2ccccc21 (stereo not given) | 80.5 | 79.5% (inactive) | 80.5% (inactive) | 97.4% (inactive) | 92.6% (inactive) | 7.67% (inactive) | 85 | 92.6 | -4.93% (inactive) | 3.11% (inactive)
7 | CCCN(CCC)S(=O)(=O)c1ccc(C(=O)Nc2nnc(-c3cccc(OC)c3)o2)cc1 | 98.5 | 89% (inactive) | 98.5% (inactive) | 8.23% (active) | 15.3% (active) | -7.05% (inactive) | 22.3 | 15.3 | -5.79% (inactive) | -1.64% (inactive)
8 | CCc1ccccc1NC(=O)CN(c1cccc(OC)c1)S(C)(=O)=O | 112 | 124% (inactive) | 112% (inactive) | 110% (inactive) | 100% (inactive) | 14.6% (inactive) | 85.8 | 100 | -4% (inactive) | -7.74% (inactive)
9 | CCN(Cc1ccccc1)C(c1ccncc1)c1nnnn1C(C)(C)C (stereo not given) | 102 | 76% (inactive) | 102% (inactive) | 99.5% (inactive) | 78.6% (inactive) | -0.555% (inactive) | 79.1 | 78.6 | -5.73% (inactive) | 4.26% (inactive)
10 | Cc1cccc(NC(=O)c2cc3n(n2)C(C(F)(F)F)CC(c2ccc4c(c2)OCO4)N3)c1 (stereo not given) | 113 | 68.5% (inactive) | 113% (inactive) | 56.9% (inactive) | 73.9% (inactive) | -6.35% (inactive) | 80.2 | 73.9 | -0.53% (inactive) | 1.61% (inactive)
11 | O=C(COc1ccccc1Cl)NCc1ccco1 | 89.5 | 78.5% (inactive) | 89.5% (inactive) | 103% (inactive) | 107% (inactive) | 15.4% (inactive) | 91.6 | 107 | -0.81% (inactive) | -3.93% (inactive)
12 | Cc1cc(C)n(-c2ccc(C(=O)Oc3ccc4c(c3)OCO4)cc2)n1 | 80 | 83.5% (inactive) | 80% (inactive) | 92.3% (inactive) | 90.7% (inactive) | 2.71% (inactive) | 88 | 90.7 | -4.13% (inactive) | -1.11% (inactive)
13 | C=CCNC(=O)CN(c1cccc(Br)c1)S(C)(=O)=O | 96 | 106% (inactive) | 96% (inactive) | 94.6% (inactive) | 102% (inactive) | 10.9% (inactive) | 91.3 | 102 | -5.6% (inactive) | 0.16% (inactive)
14 | COCCn1c(SCC(=O)Nc2nnc(C)s2)nnc1-c1ccncc1 | 110 | 94% (inactive) | 110% (inactive) | 101% (inactive) | 97.9% (inactive) | 11.8% (inactive) | 86.1 | 97.9 | -5.95% (inactive) | 7.83% (inactive)
15 | CCOc1ccc(-n2cc(C(=O)Nc3cccc(C)n3)c3cc(OC)c(OC)cc3c2=O)cc1 | 110 | 91% (inactive) | 110% (inactive) | 71.8% (inactive) | 64.4% (inactive) | -11.8% (inactive) | 76.2 | 64.4 | -5.47% (inactive) | 4.43% (inactive)
16 | O=C(Cn1ncc2ccccc21)N1CCN(c2cccc(C(F)(F)F)c2)CC1 | 89.5 | 94.5% (inactive) | 89.5% (inactive) | 93.4% (inactive) | 87.1% (inactive) | -6.95% (inactive) | 94.1 | 87.1 | -5.87% (inactive) | -1.97% (inactive)
17 | Cc1noc(C)c1S(=O)(=O)N1CCC(C(=O)Nc2ccccn2)CC1 | 98 | 81% (inactive) | 98% (inactive) | 105% (inactive) | 89.5% (inactive) | 6.2% (inactive) | 83.3 | 89.5 | -2.11% (inactive) | 0.48% (inactive)
18 | C=CCSc1nc2c(c(=O)[nH]c(=O)n2C)n1C(C)C | 85.5 | 89% (inactive) | 85.5% (inactive) | 88.9% (inactive) | 106% (inactive) | 17.9% (inactive) | 88.2 | 106 | -2.63% (inactive) | -1.64% (inactive)
19 | O=C(NCN1CCCCC1)c1cnccn1 | 95.5 | 86% (inactive) | 95.5% (inactive) | 103% (inactive) | 89.9% (inactive) | -16.5% (inactive) | 106 | 89.9 | -2.47% (inactive) | -1.15% (inactive)
20 | N#CC1=C(N)SC(N)=C(C#N)C1CCc1ccccc1 | 79.5 | 77.5% (inactive) | 79.5% (inactive) | 44.8% (inactive) | 23.3% (active) | -8.65% (inactive) | 31.9 | 23.3 | -2.11% (inactive) | -0.36% (inactive)
21 | O=C(Nc1ccc(N2CCOCC2)cc1)c1cccc(S(=O)(=O)N2CCCC2)c1 | 88.5 | 85% (inactive) | 88.5% (inactive) | 96.8% (inactive) | 98.4% (inactive) | 5.26% (inactive) | 93.1 | 98.4 | -5% (inactive) | -2% (inactive)
22 | CN(c1ccccc1)C(c1ccc(F)cc1)c1nnnn1CC1CCCO1 (stereo not given) | 104 | 98% (inactive) | 104% (inactive) | 97% (inactive) | 94.1% (inactive) | 6.48% (inactive) | 87.6 | 94.1 | -4.32% (inactive) | 0.83% (inactive)
23 | CC(Sc1nnnn1-c1ccccc1)C(=O)Nc1ccc(Cl)cn1 (stereo not given) | 87.5 | 89% (inactive) | 87.5% (inactive) | 73.9% (inactive) | 92.7% (inactive) | 6.54% (inactive) | 86.1 | 92.7 | -2.76% (inactive) | 5.4% (inactive)
24 | O=C(CCn1nc(-c2ccccc2)ccc1=O)N1CCCC1 | 97 | 96% (inactive) | 97% (inactive) | 114% (inactive) | 94.4% (inactive) | -0.505% (inactive) | 94.9 | 94.4 | -4.74% (inactive) | 0.48% (inactive)
25 | COC(=O)c1cc(Br)c(=O)n(CCN2CCOCC2)c1 | 102 | 87% (inactive) | 102% (inactive) | 81.5% (inactive) | 96.2% (inactive) | 13.5% (inactive) | 82.8 | 96.2 | -4.27% (inactive) | -0.49% (inactive)
26 | COCC(=O)Nc1sc2c(c1C(=O)OC)C(C(=O)OC)CC2 (stereo not given) | 75.5 | 108% (inactive) | 75.5% (inactive) | 84.6% (inactive) | 101% (inactive) | 12.5% (inactive) | 88.6 | 101 | 3.16% (inactive) | 11.4% (inactive)
27 | CC1(C)CNC(=O)CC(C)(C)N1O | 90 | 129% (inactive) | 90% (inactive) | 101% (inactive) | 95.6% (inactive) | 3.01% (inactive) | 92.6 | 95.6 | -1.43% (inactive) | 0% (inactive)
28 | O=C(c1cccn2c(=O)c3cc(Cl)ccc3nc12)N1CCOCC1 | 95.5 | 104% (inactive) | 95.5% (inactive) | 98% (inactive) | 116% (inactive) | 20.2% (inactive) | 96 | 116 | -3.2% (inactive) | -5.32% (inactive)
